# CHT allo act – allosterically activates the human high affinity choline transporter. B-score at 10 µM. hit rate 0.49% among 310,000. CHT-expressing cells, membrane potential dye, choline EC20; stronger effect = higher value; LV-AA mutant CHT in HEK293 cells. Q9GZV3. AID 488977;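 active = initial fluorescence not abnormally high and integrated response B-score, plate-corrected, over 3 SD above library mean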
# Target sequence (Q9GZV3 whole entry, looked up): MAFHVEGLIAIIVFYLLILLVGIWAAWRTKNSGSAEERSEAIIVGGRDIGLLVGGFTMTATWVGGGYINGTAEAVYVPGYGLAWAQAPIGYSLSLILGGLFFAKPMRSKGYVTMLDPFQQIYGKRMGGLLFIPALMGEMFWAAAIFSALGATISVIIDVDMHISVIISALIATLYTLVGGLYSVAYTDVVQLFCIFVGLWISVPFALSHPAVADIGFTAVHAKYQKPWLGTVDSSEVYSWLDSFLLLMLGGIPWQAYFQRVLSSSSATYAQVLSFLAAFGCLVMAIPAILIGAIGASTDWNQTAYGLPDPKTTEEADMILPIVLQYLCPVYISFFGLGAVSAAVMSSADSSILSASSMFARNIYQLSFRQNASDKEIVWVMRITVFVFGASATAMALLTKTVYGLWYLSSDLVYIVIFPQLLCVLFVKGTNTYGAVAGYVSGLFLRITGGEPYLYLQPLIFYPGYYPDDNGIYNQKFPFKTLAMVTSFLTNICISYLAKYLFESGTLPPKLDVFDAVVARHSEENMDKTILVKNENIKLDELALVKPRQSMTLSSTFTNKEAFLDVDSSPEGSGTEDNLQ
# proCasp7 act – counter-screen: procaspase-7 (human) activation; activation, % at 8.5 µM; recombinant procaspase-7, Ac-DEVD-pNA absorbance 405 nm; D23A/D198A/D206A triple mutant, cannot self-cleave; scale: DMSO 0, 5 µM enzyme 100; hit rate 0.093% among 330,000; P55210;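 active = percent activation above the screen-wide mean plus 3 SD, cut at about 25% in these data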
#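 Detection: p-Nitroaniline absorbance at 405 nm, read at 0 and 120 min; system: Uncleavable procaspase-7 mutant enzyme; evaluation: % activation from two-timepoint absorbance difference, scaled to controls; times: 1 h enzyme–compound preincubation and 2 h substrate reaction, both 25 °C; buffer or medium: Zinc-free HEPES pH 7.4 with 300 mM NaCl, 0.01% Triton X-100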
# CHT block – inhibitors of human choline transporter CHT; Q9GZV3; CHT-expressing cells, membrane potential dye, choline response; stronger effect = lower value; B-score at 10 µM; hit rate 0.86% among 310,000;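 active = B-score over 3 SD under the library average, and starting fluorescence ratio not unusually high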;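 note: choline stimulus applied at its EC90 after an EC20 pre-addition; B-score computed on integrated fluorescence ratio after choline addition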
# procasp3 activ – activates human procaspase-3 | P42574 | recombinant procaspase-3 D3A, Ac-DEVD-pNA absorbance 405 nm | activation, % at 8.5 µM | hit rate 0.11% among 330,000 | AID 463141;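 active = activation above the mean of all tested compounds plus 3 SD, cut at about 21% in these data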;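 note: 0% = DMSO alone and 100% = DMSO wells spiked with extra 5 µM PC-3 D3A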
#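 Evaluation: percent activation relative to control range; Material: Procaspase-3 D3A mutant, all three cleavage aspartates alanine; Compound: single dose, 8.5 µM nominal compound, 0.8% DMSO; Replication: one well per compound; Signal: absorbance at 405 nm, 0 and 120 min; Schedule: 1 h preincubation plus 2 h reaction at 25 °C.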
# CHT block conf – confirmation of human choline transporter CHT inhibitors; shares compounds with CHT block; CHT-expressing cells, choline membrane potential dye; LV-to-AA substituted CHT, HEK293 cells; CHT activity remaining % of control (stronger effect = lower value), % at 10 µM; hit rate 70% among 2,400;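 active = choline transporter activity left, mean of duplicates at 10 µM, below buffer-only control mean minus 3 SD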;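 note: depolarization triggered by choline at its EC90 following an EC20 pre-addition; 0% = hemicholinium-3 full block and 100% = buffer-only control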
# HEK293 CHT ctr – activity in parental HEK293 cells lacking CHT | shares compounds with CHT block | membrane potential dye, choline response; active = decrease or increase beyond buffer ±3SD | membrane potential ratio readout (active if shifted either direction beyond buffer ±3SD; no single direction) at 10 µM | hit rate 4% among 2,400;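 note: parental cells lack the transporter so any hit is non-specific; ratio is peak minus trough fluorescence over baseline after EC90 choline challenge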
# Active calls of the source: *; i = inactive; nt = not tested or not shown. Compounds with a hit are over-represented: about 1.3% of the library has one in this group of screens.
SMILES,CHT allo act,proCasp7 act,CHT block,procasp3 activ,CHT block conf,HEK293 CHT ctr
CC(=O)C(Sc1nn(C)c(=S)s1)C(=O)Nc1ccccc1 (stereo unspecified),i,-33,-5.4*,-11,49%*,i
CCN(CC)CCCNC(=O)c1cc(-c2ccc(Cl)c(Cl)c2)on1,i,5,-6.7*,2,31%*,i
O=C(CCCn1c(=S)[nH]c2ccccc2c1=O)N1CCOCC1,i,14,i,-1,nt,nt
C#CCN1C(=O)C2(OCCO2)c2ccccc21,i,4,i,15,nt,nt
Cn1cccc1C(=O)OCc1cc(-c2ccco2)on1,nt,7,nt,-9,nt,nt
COc1ccc(C(=O)C2CCCN(C(=O)c3noc4c3CCCC4)C2)c(C)c1 (stereo unspecified),i,6,i,-2,nt,nt
CCCNC(=O)N1CCCC(C(=O)c2cccc(Cl)c2)C1 (stereo unspecified),i,11,-5.2*,-6,60%*,i
N#Cc1ccccc1COC(=O)c1cccnc1N,i,7,-5.7*,4,65%*,i
CC1CCN(CCC(=O)Nc2ccc(F)c(F)c2)CC1,i,3,i,6,nt,nt
CCc1ccc(C(C)NC(=S)NC2CCCCC2)cc1 (stereo unspecified),i,nt,-8.1*,nt,49%*,i
C[C@H](CO)N1C[C@H](C)[C@@H](CN(C)S(C)(=O)=O)Oc2ccc(NC(=O)NC3CCCCC3)cc2C1=O,nt,-2,nt,-2,nt,nt
Cc1ccc(OCCOC(=O)c2c(-c3ccccc3)noc2C)cc1,i,-7,-5*,-7,i,i
CCc1ccc2oc(C(=O)NCC(c3ccc(OC)cc3)N3CCCCC3)c(C)c2c1 (stereo unspecified),i,-6,-6*,-4,61%*,i
CCCCNC(=O)c1ccc(NC(C)=O)c(Cl)c1,i,-3,i,1,nt,nt
COc1ccccc1-c1noc2ncnc(Nc3ccc4c(c3)OCO4)c12,i,-1,i,2,nt,nt
O=[N+]([O-])/C(C(=C(Cl)Cl)N1CCN(Cc2ccccc2)CC1)=C1\NCCN1Cc1ccc(Cl)nc1,i,0,-13*,6,4.7%*,i
COc1ccc(CN2CCN(CC=C(C)C)C(CCO)C2)cc1Cn1cccn1 (stereo unspecified),i,4,-6*,0,64%*,i
Cc1ccccc1C(=O)c1cccn1CC(=O)NC(C)c1ccccc1 (stereo unspecified),i,1,-6.8*,3,35%*,i
Cc1nc2ccccc2n1CSc1ccccc1,i,9,i,-3,i,i
Cc1ccc(-c2cc(-c3ccccc3)c(C#N)c(N)n2)o1,i,-19,i,-9,nt,nt
Cc1ccc(S(=O)(=O)Nc2cc(C(=O)NCCN3CCCC3)ccc2N2CCCCC2)cc1,i,7,-8.6*,-2,23%*,3.8*
CCN(CC(=O)N1CCOCC1)S(=O)(=O)c1ccc2ccccc2c1,i,nt,i,nt,nt,nt
Cc1cc(Cl)c(C)c(S(=O)(=O)N2CCN(CC(=O)N3CCOCC3)CC2)c1Cl,nt,0,nt,-4,nt,nt
Cc1cccc(C(=O)N[C@H](C(=O)Nc2ncc(C)s2)C(C)C)c1,i,10,-11*,1,i,i
N#CC1=C(N)SC(N)=C(C#N)C1CCc1ccccc1,i,-14,-6.1*,-11,nt,nt
SMILES,CHT allo act,proCasp7 act,CHT block,procasp3 activ,CHT block conf,HEK293 CHT ctr
CC1(C)CC(NC(=O)COc2cc3oc(=O)c4c(c3cc2Cl)CCC4)CC(C)(C)N1,i,17,i,5,nt,nt
Cc1ccc(CSc2nnc(SCC(=O)N/N=C/c3ccc(C(=O)O)cc3)s2)cc1,i,7,-5*,6,i,i
Cc1cc(CN(C)C(=O)c2cc(COc3ccc(F)cc3Cl)on2)n[nH]1,i,-7,-6*,5,55%*,i
O=C(O)C1CCN(c2nc(-c3ccccc3)nc3c2oc2ccccc23)CC1,i,5,-6*,4,63%*,i
CCOC(=O)CSc1nc2sc3c(c2c(=O)n1-c1ccc(OCC)cc1)CCN(C)C3,i,-6,i,-4,nt,nt
COc1ccccc1NC(=O)CC1C(=O)Nc2ccccc2N1C(=O)c1ccccc1 (stereo unspecified),i,-5,i,4,nt,nt
Cc1cc(NS(=O)(=O)c2ccc(NC(=O)/C=C/c3c(F)cccc3Cl)cc2)nc(C)n1,i,11,-5.7*,-2,31%*,i
O=C(NCCN1CCOCC1)c1ccc2c(c1)N(Cc1ccccc1F)C(=O)c1ccccc1S2(=O)=O,i,-2,i,9,nt,nt
CN(Cc1ccccc1)C(=O)COC(=O)c1cc(NS(=O)(=O)c2cccs2)ccc1O,i,2,-5.8*,-4,i,i
CCc1ccc(Nc2n[n+](-c3ccccc3)c(-c3cc(OC)c(OC)cc3Br)s2)cc1,i,-27,i,-13,nt,nt
CCOC(=O)c1sc(NC(=O)CSc2nc3c(c(=O)n2-c2ccc(C)cc2)SCC3)c(C(=O)OCC)c1C,i,11,-7*,-5,69%*,i
CCCN(C(=O)CSCC(=O)Nc1cccc(C)c1)c1c(N)n(Cc2ccccc2)c(=O)[nH]c1=O,i,-12,i,2,nt,nt
O=C(Cc1ccc(-n2c(=O)c3ccccc3n(Cc3ccccc3F)c2=O)cc1)NCC1CCCO1 (stereo unspecified),i,-3,-7.8*,2,41%*,i
CCn1c(C)nc2cc(C(=O)NNC(=O)CCC3CCCCC3)ccc21,i,0,i,-4,nt,nt
Cc1ccc(S(=O)(=O)Nc2cc(S(=O)(=O)N3CCCCC3)ccc2N2CCOCC2)cc1,i,5,i,-3,nt,nt
Oc1c(Br)cc(Br)cc1/C=N/c1nc2c(s1)CCCC2,i,-17,-12*,-23,57%*,i
CCOc1ccc(S(=O)(=O)Nc2cccc(C(=O)NCC(c3ccccc3)N(C)C)c2)cc1 (stereo unspecified),i,5,-7.6*,-2,16%*,i
CCc1nn(C(C)C(=O)NC(C)CCc2ccco2)c(=O)c2cc3occc3n12 (stereo unspecified),i,-2,-5.9*,-2,49%*,-14*

# High-throughput results deposited in PubChem BioAssay by several laboratories.
